Values after ≈ are worked out from the molar mass of the structure shown. Marks after values point to notes of the source that are not given here. Non-standard residues stand in square brackets, D forms with d. Residues, ends and D or L forms follow the SMILES beside them.
Legend:
EGFR [1] = experiment: Western blot of EGFR tyrosine phosphorylation in NCI-H838 cells; format: cell-based, human; settings: for effect on basal P-EGFR, EGFR: inhibitor alone; for effect on basal P-EGFR, EGFR / effect on EGFR transactivation caused by ET-1: data not shown; for effect on EGFR transactivation caused by ET-1: NSCLC cells, concentration not given; for effect on increase in EGFR phosphorylation caused by 100 nM ET-1: 10 μM inhibitor, 2 min ET-1
HER2 [2] = experiment: Western blot of HER2 tyrosine phosphorylation in NCI-H838 cells; format: cell-based, human; settings: for effect on basal P-HER2 or HER2: inhibitor alone; for effect on basal P-HER2 or HER2 / effect on HER2 transactivation caused by ET-1: data not shown; for effect on HER2 transactivation caused by ET-1: NSCLC cells, concentration not given; for effect on increase in HER2 phosphorylation caused by 100 nM ET-1: 10 μM inhibitor, 2 min ET-1
EGFR [3] = experiment: Western blot of EGFR tyrosine phosphorylation in NCI-H1975 cells; format: cell-based, human; settings: 5 mM
Method in brief: (§1)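 Lysates (Tris pH 7.5, vanadate) were either immunoprecipitated with anti-phosphotyrosine antibody (400 µg protein) or loaded directly (20 µg) and probed with anti-PY1068-EGFR or anti-[…]-HER2. ECL bands were quantified by densitometry as mean % tyrosine phosphorylation.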

HER2 [4] = experiment: Western blot of HER2 tyrosine phosphorylation in NCI-H1975 cells; format: cell-based, human; settings: 5 mM
Method in brief: as §1

[5] = system: reactive oxygen species in NCI-H838 cells; experiment: Reactive oxygen species in H2DCF labeled NCI-H838 cells; format: cell-based, human
Method in brief: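 NCI-H838 cells were plated at 30,000/well and cultured overnight. They were loaded with 10 µM H2DCF for 1 h and washed 3 times in serum-free SIT medium. Test compound (5 mM or 10 µM) was added 30 min before 10 µM H2O2. Fluorescence (ex 485, […]) was read 0.5 h after stimulus and expressed as relative fluorescence, mean ± S.D. of 8 determinations.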

ETAR [6] = molecular target: T1, ETAR (Homo sapiens, UniProt P25101); experiment: 125I-ET-1 radioreceptor binding to NCI-H838 cells
T1 sequence (P25101 21-427): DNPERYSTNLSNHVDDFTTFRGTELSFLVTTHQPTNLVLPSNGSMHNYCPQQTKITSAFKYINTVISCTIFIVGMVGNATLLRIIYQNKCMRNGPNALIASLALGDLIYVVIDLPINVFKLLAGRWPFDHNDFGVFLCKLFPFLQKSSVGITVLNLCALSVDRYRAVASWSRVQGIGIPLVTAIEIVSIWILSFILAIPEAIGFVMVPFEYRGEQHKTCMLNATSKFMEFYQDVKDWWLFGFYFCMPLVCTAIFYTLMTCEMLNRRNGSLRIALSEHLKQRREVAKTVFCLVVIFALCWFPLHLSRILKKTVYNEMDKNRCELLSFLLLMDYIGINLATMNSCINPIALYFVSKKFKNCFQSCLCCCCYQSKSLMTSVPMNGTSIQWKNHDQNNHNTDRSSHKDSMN

ETAR [7] = molecular target: T1, ETAR; experiment: 125I-ET-1 radioreceptor binding to NCI-H1975 cells
NCI-H727 cells = experiment: MTT proliferation assay, NCI-H727 cells; format: cell-based; settings: Homo sapiens, NCI-H727, 48 h, read-out: IC50, proliferation
NCI-H838 cells [8] = experiment: MTT proliferation assay, NCI-H838 cells; format: cell-based; settings: Homo sapiens, NCI-H838, 48 h, read-out: IC50, proliferation
A549 cells = experiment: MTT proliferation assay, A549 cells; format: cell-based; settings: Homo sapiens, A549, 48 h, read-out: IC50, proliferation
NCI-H838 cells [9] = experiment: Clonogenic assay, NCI-H838 cells; format: cell-based, human; settings: gefitinib 1 ug/ml; for reduction of colony number: absence of exogenous ET-1, BQ123 1 μM; for Colony number: in the presence of ET-1 10 nM, BQ123/BQ788 1000 nM, 2 weeks
NSCLC patients [10] = settings: plus paclitaxel-carboplatin; cited from earlier work
NSCLC patients [11] = settings: zibotentan or zibotentan plus pemetrexed; cited from earlier work
[12] = system: cytosolic Ca2+ in SC-A1 cells; settings: cited from earlier work
[13] = system: cytosolic Ca2+ in NCI-H1975 cells; experiment: Cytosolic Ca2+ in Fura-2AM loaded NCI-H1975 cells; format: cell-based, human; settings: for antagonism of the Ca2+ increase caused by 10 nM ET-1: 1000 nM antagonist; for effect on basal cytosolic Ca2+: 1000 nM antagonist alone
Method in brief: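 NCI-H1975 cells were detached with trypsin-EDTA and loaded with Fura-2AM in SIT medium (2.5 × 10^6 cells/ml) at 37°C for 30 min. Cells were spun at 1000 × g for 5 min, resuspended at 2.5 × 10^6/ml and placed in a stirred quartz cuvette at 37°C.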

[14] = addition alone (ET-1 100 nM, H2O2 10 μM, Tiron 5 mM, ZD4054 10 μM), 0.5 hr, None = 100
[15] = with H2O2 10 μM, Tiron or ZD4054 added 0.5 h before, read 0.5 hr after H2O2

O=S(=O)(O)c1cc(O)c(O)c(S(=O)(=O)O)c1 [Tiron]
effect on basal P-EGFR, EGFR (EGFR [1]): no effect | effect on basal P-HER2 or HER2 (HER2 [2]): no effect | effect on increase in EGFR tyrosine phosphorylation caused by ET-1 (EGFR [3]): inhibited significantly | effect on increase in HER2 tyrosine phosphorylation caused by ET-1 (HER2 [4]): inhibited significantly | % Fluorescence intensity [5, 14]: 99 ± 7 ^aa^, ^bb % | % Fluorescence intensity [5, 15]: 171 ± 12 ^bb %

CS(=O)(=O)CCNCc1ccc(-c2ccc3ncnc(Nc4ccc(OCc5cccc(F)c5)c(Cl)c4)c3c2)o1 [Lapatinib, lapatinib]
IC50 (ETAR [6]): > 10000 nM | IC50 (ETAR [7]): > 10000 nM | effect on EGFR transactivation caused by ET-1 (EGFR [1]): inhibited | effect on HER2 transactivation caused by ET-1 (HER2 [2]): inhibited | IC50 (NCI-H727 cells): 0.5 µg/mL (≈ 0.86 µM) | IC50 (NCI-H838 cells [8]): 1 µg/mL (≈ 1.72 µM) | IC50 (A549 cells): 2 µg/mL (≈ 3.44 µM)

CC(=O)N[C@@H](CS)C(=O)O [Nacetylcysteine]
effect on EGFR transactivation caused by ET-1 (EGFR [1]): inhibited | effect on HER2 transactivation caused by ET-1 (HER2 [2]): inhibited

COc1cc2ncnc(Nc3ccc(F)c(Cl)c3)c2cc1OCCCN1CCOCC1 [Gefitinib, gefitinib]
effect on HER2 transactivation caused by 100 nM ET-1 (HER2 [2]; 10 μg/ml): significantly reduced | reduction of colony number (NCI-H838 cells [9]): 50% | Colony number (NCI-H838 cells [9]): 32 ± 3 ^aa

CCCCN(CCCC)C(=O)CN1C[C@H](c2ccc3c(c2)OCO3)[C@@H](C(=O)O)[C@@H]1c1ccc(OC)cc1 [atrasentan]
tolerability (NSCLC patients [10]): well tolerated

COc1nc(C)cnc1NS(=O)(=O)c1cccnc1-c1ccc(-c2nnco2)cc1 [ZD4054, zibotentan]
effect on EGFR transactivation caused by ET-1 (EGFR [1]): inhibited | effect on HER2 transactivation caused by ET-1 (HER2 [2]): inhibited | % Fluorescence intensity [5, 14]: 105 ± 6 ^aa^, ^bb % | % Fluorescence intensity [5, 15]: 351 ± 22 ^aa % | IC50 (NCI-H838 cells [8]): 50 µg/mL (≈ 118 µM) | IC50 (A549 cells): 45 µg/mL (≈ 106 µM) | overall survival (NSCLC patients [11]): no differences

CNC(=O)[C@H](Cc1c[nH]c2ccccc12)NC(=O)[C@@H](CC(=O)NO)CC(C)C [GM6001]
effect on increase in EGFR phosphorylation caused by 100 nM ET-1 (EGFR [1]): inhibited significantly | effect on basal P-EGFR, EGFR (EGFR [1]): no effect | effect on increase in HER2 phosphorylation caused by 100 nM ET-1 (HER2 [2]): inhibited significantly | effect on basal P-HER2 or HER2 (HER2 [2]): no effect

COc1ccc2c(c1)CC[C@@H]1[C@@H]2CC[C@]2(C)[C@@H](NCCCCCCN3C(=O)C=CC3=O)CC[C@@H]12 [U73122]
effect on the Ca2+ increase caused by ET-1 [12]: reversed

CCCC[C@@H](NC(=O)[C@@H](Cc1cn(C(=O)OC)c2ccccc12)NC(=O)[C@H](CC(C)(C)C)NC(=O)N1[C@H](C)CCC[C@@H]1C)C(=O)O [BQ788]
IC50 (ETAR [6]): 20 ± 2 nM | IC50 (ETAR [7]): 25 ± 3 nM | antagonism of the Ca2+ increase caused by 10 nM ET-1 [13]: did not antagonize | effect on basal cytosolic Ca2+ [13]: had no effect | effect on EGFR transactivation caused by ET-1 (EGFR [1]): little effect | effect on HER2 transactivation caused by ET-1 (HER2 [2]): little effect | Colony number (NCI-H838 cells [9]): 46 ± 4

COC(=O)C1=C(C)NC(C)=C(C(=O)OC)C1c1ccccc1[N+](=O)[O-] [nifedipine]
effect on the Ca2+ increase caused by ET-1 [12]: reversed

OO [H2O2]
% Fluorescence intensity [5, 14]: 401 ± 37 ^aa %

CC(C)C[C@@H]1NC(=O)[C@@H](C(C)C)NC(=O)[C@@H]2CCCN2C(=O)[C@@H](CC(=O)O)NC(=O)[C@@H](Cc2c[nH]c3ccccc23)NC1=O [BQ123] (cyclo(L[dW][dD]P[dV]); ring closure inferred)
IC50 (ETAR [6]): 1 ± 0.2 nM | IC50 (ETAR [7]): 1.5 ± 0.03 nM | antagonism of the Ca2+ increase caused by 10 nM ET-1 [13]: blocked | effect on basal cytosolic Ca2+ [13]: did not alter | effect on EGFR tyrosine phosphorylation caused by 100 nM ET-1 (EGFR [1]; 0.1 μM antagonist): little effect | effect on EGFR tyrosine phosphorylation caused by 100 nM ET-1 (EGFR [1]; 1 μM or 10 μM antagonist): significantly reduced | effect on HER2 tyrosine phosphorylation caused by 100 nM ET-1 (HER2 [2]; 0.1 μM antagonist): little effect | effect on HER2 tyrosine phosphorylation caused by 100 nM ET-1 (HER2 [2]; 1 μM or 10 μM antagonist): significantly reduced | reduction of colony number (NCI-H838 cells [9]): 22% | Colony number (NCI-H838 cells [9]): 37 ± 2 ^a | effect on the Ca2+ increase caused by ET-1 [12]: reversed

CC(C)(C)n1nc(-c2ccc(Cl)cc2)c2c(N)ncnc21 [PP2]
effect on increase in EGFR phosphorylation caused by 100 nM ET-1 (EGFR [1]): inhibited significantly | effect on basal P-EGFR, EGFR (EGFR [1]): no effect | effect on increase in HER2 phosphorylation caused by 100 nM ET-1 (HER2 [2]): inhibited significantly | effect on basal P-HER2 or HER2 (HER2 [2]): no effect

Reference: PMC5421360 (Peptides, 2017)
